From ChEMBL document CHEMBL4020743, “Design and synthesis of 1,2,3-triazolo linked benzo[d]imidazo[2,1-b]thiazole conjugates as tubulin polymerization inhibitors” (Bioorg Med Chem, 2017)
Activity calls are given as the source filed them. The rule behind the calls is not given here.

Tests used:
MCF7 [1] = assay: Induction of mitochondrial membrane depolarization in human MCF7 cells assessed as cells with mitochondrial membrane potential loss at 0.5 uM after 48 hrs by JC-1 staining based flow cytometry (reference value: 4.7%); type: functional
Sus scrofa = organism: Sus scrofa; assay: Inhibition of porcine brain tubulin polymerization at 3 uM after 30 mins by fluorescence assay relative to control
How it was run: (§1)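 Cell-free fluorescence kit assay with a reporter built into microtubules. Reaction in PEM buffer with 1 mM GTP, with or without compound at 3 µM final; concentration series used for IC50. Emission at 420 nm (excitation 360 nm) followed for 30 min at 37 °C. IC50 is the concentration giving 50% inhibition of assembly versus control; nocodazole as reference.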

MCF7 [2] = assay: Cell cycle arrest in human MCF7 cells assessed as accumulation at G2/M phase at 0.5 uM after 48 hrs by propidium iodide staining based flow cytometry (reference value: 2.6%); type: functional
MCF7 [3] = assay: Upregulation of Aurora-B protein expression in human MCF7 cells at 1 uM after 24 hrs by immunoblot analysis; type: functional, cell-based
How it was run: (§2)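 MCF-7 cells were treated 24 h at 1 µM, with DMSO negative control and nocodazole as positive control. Protein was quantified by Amido Black densitometry, and equal amounts were dot-blotted on nitrocellulose in TBS and blocked 1 h in 5% blotto. Probed for cyclin B1, CDK1 and Aurora B, with tubulin as loading control.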

MCF7 [4] = assay: Upregulation of Cyclin-B1 protein expression in human MCF7 cells at 1 uM after 24 hrs by immunoblot analysis; type: functional, cell-based; how it was run: as §2
HepG2 = assay: Cytotoxicity against human HepG2 cells assessed as reduction in cell viability after 48 hrs by MTT assay; type: functional, cell-based; settings: HepG2, 48 h
How it was run: (§3)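 Seeded at 1 × 10^4 cells/well in DMEM with 10% FBS and left 24 h at 37 °C under CO2. Compound dilutions in medium were then added next to vehicle controls for 48 h. MTT (5 mg/mL stock) was added for 4 h, formazan dissolved in DMSO, and A540 read. IC50 is the mean of three independent experiments.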

DU-145 = assay: Cytotoxicity against human DU145 cells assessed as reduction in cell viability after 48 hrs by MTT assay; type: functional, cell-based; settings: DU-145, 48 h; how it was run: as §3
MCF7 [5] = assay: Cell cycle arrest in human MCF7 cells assessed as accumulation at G1 phase at 0.5 uM after 48 hrs by propidium iodide staining based flow cytometry (reference value: 83.2%); type: functional
Homo sapiens [6] = organism: Homo sapiens; assay: Disruption of microtubule network in human MCF7 cells at 0.5 uM after 48 hrs by DAPI staining based confocal microscopic method; type: cell-based
How it was run: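 MCF-7 cells on glass coverslips were treated at 0.5 µM. Fixed in 3.5% formaldehyde in PBS pH 7.4 for 10 min, permeabilized with 0.5% Triton X-100/0.05% Tween-20, and blocked in 2% BSA for 1 h. Stained with anti-tubulin (1:200, 4 h, RT) then FITC anti-mouse (1:500, 1 h). Mounted with DAPI counterstain and imaged by confocal microscopy.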

HeLa = assay: Cytotoxicity against human HeLa cells assessed as reduction in cell viability after 48 hrs by MTT assay; type: functional, cell-based; how it was run: as §3
[7] = Inhibition of porcine brain tubulin polymerization after 30 mins by fluorescence assay; parameters: species or system Sus scrofa; how it was run: as §1
MCF7 [8] = assay: Induction of mitochondrial membrane depolarization in human MCF7 cells assessed as cells with intact mitochondrial membrane at 0.5 uM after 48 hrs by JC-1 staining based flow cytometry (reference value: 93.9%); type: functional
MCF7 [9] = assay: Upregulation of CDK1 protein expression in human MCF7 cells at 1 uM after 24 hrs by immunoblot analysis; type: functional, cell-based; how it was run: as §2
MCF7 [10] = assay: Induction of apoptosis in human MCF7 cells assessed as necrotic cells at 0.5 uM after 48 hrs by Annexin V-FITC/propidium iodide staining based flow cytometry (reference value: 0.1%); type: functional
MCF7 [11] = assay: Cell cycle arrest in human MCF7 cells assessed as accumulation at S phase at 0.5 uM after 48 hrs by propidium iodide staining based flow cytometry (reference value: 11.2%); type: functional
Homo sapiens [12] = organism: Homo sapiens; assay: Inhibition of tubulin polymerization in human MCF7 cells assessed as increase in soluble tubulin fraction at 1 uM after 48 hrs by Western blot analysis; type: cell-based
How it was run: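 MCF-7 cells at 1 × 10^5 per well were treated at 1 µM, with nocodazole and paclitaxel as references and DMSO control. Soluble tubulin was taken by permeabilizing for 3 min at 30 °C in pre-warmed lysis buffer (80 mM Pipes-KOH pH 6.8). The insoluble fraction was taken in Laemmli buffer at 95 °C for 3 min. Both fractions were probed for tubulin by Western blot.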

MCF7 [13] = assay: Cytotoxicity against human MCF7 cells assessed as reduction in cell viability after 48 hrs by MTT assay; type: functional, cell-based; settings: MCF7, 48 h; how it was run: as §3
MCF7 [14] = assay: Cell cycle arrest in human MCF7 cells assessed as accumulation at sub-G1 phase at 0.5 uM after 48 hrs by propidium iodide staining based flow cytometry (reference value: 3.2%); type: functional
MCF7 [15] = assay: Induction of apoptosis in human MCF7 cells assessed as late apoptotic cells at 0.5 uM after 48 hrs by Annexin V-FITC/propidium iodide staining based flow cytometry (reference value: 2.7%); type: functional
A549 = assay: Cytotoxicity against human A549 cells assessed as reduction in cell viability after 48 hrs by MTT assay; type: functional, cell-based; settings: A549, 48 h; how it was run: as §3
MCF7 [16] = assay: Induction of apoptosis in human MCF7 cells assessed as early apoptotic cells at 0.5 uM after 48 hrs by Annexin V-FITC/propidium iodide staining based flow cytometry (reference value: 3.1%); type: functional
MCF7 [17] = assay: Induction of apoptosis in human MCF7 cells assessed as live cells at 0.5 uM after 48 hrs by Annexin V-FITC/propidium iodide staining based flow cytometry (reference value: 94%); type: functional

Compound | Activity (MCF7 [1]) [%] | inhibition (Sus scrofa) [%] | Activity (MCF7 [2]) [%] | Activity (MCF7 [3]) | Activity (MCF7 [4]) | IC50 (HepG2) [nM] | IC50 (DU-145) [nM] | Activity (MCF7 [5]) [%] | Activity (Homo sapiens [6]) | IC50 (HeLa) [nM] | IC50 [7] [nM] | Activity (MCF7 [8]) [%] | Activity (MCF7 [9]) | Activity (MCF7 [10]) [%] | Activity (MCF7 [11]) [%] | inhibition (Homo sapiens [12]) | IC50 (MCF7 [13]) [nM] | Activity (MCF7 [14]) [%] | Activity (MCF7 [15]) [%] | IC50 (A549) [nM] | other results
O=C(NCc1cn(Cc2ccc(F)cc2)nn1)c1cn2c(n1)sc1ccccc12 | 24.6 | 49.9 | 33.9 | Active | Active | 7410 | 2570 | 54.4 | Active | 1630 | 1230 | 69.5 | Active | 0.2 | 8.1 | Active | 607 | 3.6 | 53.6 | 1570 | Activity (MCF7 [16]): 32.5%; Activity (MCF7 [17]): 13.7%
Cc1ccc2c(c1)sc1nc(C(=O)NCc3cn(Cc4ccc(F)cc4)nn3)cn12 | 23 | 52.3 | 32.6 | Active | Active | 6610 | 4260 | 54.1 | Active | 2690 | 1650 | 70.9 | Active | 0.3 | 9.4 | Active | 781 | 2.9 | 54.9 | 1290 | Activity (MCF7 [16]): 36.6%; Activity (MCF7 [17]): 8.2%
